IC50 and Reduction data for twelve molecules are collected here from ChEMBL document CHEMBL1135185, “Synthesis and PTP1B inhibition of 1,2-naphthoquinone derivatives as potent anti-diabetic agents” (Bioorg Med Chem Lett, 2002).

Activity calls are given as the source filed them. The calls are words filed in the database; no cut-off is given here.

Assay [1] concerns the target T1, Receptor-type tyrosine-protein phosphatase C (Homo sapiens, UniProt P08575).
T1 sequence (P08575 whole entry): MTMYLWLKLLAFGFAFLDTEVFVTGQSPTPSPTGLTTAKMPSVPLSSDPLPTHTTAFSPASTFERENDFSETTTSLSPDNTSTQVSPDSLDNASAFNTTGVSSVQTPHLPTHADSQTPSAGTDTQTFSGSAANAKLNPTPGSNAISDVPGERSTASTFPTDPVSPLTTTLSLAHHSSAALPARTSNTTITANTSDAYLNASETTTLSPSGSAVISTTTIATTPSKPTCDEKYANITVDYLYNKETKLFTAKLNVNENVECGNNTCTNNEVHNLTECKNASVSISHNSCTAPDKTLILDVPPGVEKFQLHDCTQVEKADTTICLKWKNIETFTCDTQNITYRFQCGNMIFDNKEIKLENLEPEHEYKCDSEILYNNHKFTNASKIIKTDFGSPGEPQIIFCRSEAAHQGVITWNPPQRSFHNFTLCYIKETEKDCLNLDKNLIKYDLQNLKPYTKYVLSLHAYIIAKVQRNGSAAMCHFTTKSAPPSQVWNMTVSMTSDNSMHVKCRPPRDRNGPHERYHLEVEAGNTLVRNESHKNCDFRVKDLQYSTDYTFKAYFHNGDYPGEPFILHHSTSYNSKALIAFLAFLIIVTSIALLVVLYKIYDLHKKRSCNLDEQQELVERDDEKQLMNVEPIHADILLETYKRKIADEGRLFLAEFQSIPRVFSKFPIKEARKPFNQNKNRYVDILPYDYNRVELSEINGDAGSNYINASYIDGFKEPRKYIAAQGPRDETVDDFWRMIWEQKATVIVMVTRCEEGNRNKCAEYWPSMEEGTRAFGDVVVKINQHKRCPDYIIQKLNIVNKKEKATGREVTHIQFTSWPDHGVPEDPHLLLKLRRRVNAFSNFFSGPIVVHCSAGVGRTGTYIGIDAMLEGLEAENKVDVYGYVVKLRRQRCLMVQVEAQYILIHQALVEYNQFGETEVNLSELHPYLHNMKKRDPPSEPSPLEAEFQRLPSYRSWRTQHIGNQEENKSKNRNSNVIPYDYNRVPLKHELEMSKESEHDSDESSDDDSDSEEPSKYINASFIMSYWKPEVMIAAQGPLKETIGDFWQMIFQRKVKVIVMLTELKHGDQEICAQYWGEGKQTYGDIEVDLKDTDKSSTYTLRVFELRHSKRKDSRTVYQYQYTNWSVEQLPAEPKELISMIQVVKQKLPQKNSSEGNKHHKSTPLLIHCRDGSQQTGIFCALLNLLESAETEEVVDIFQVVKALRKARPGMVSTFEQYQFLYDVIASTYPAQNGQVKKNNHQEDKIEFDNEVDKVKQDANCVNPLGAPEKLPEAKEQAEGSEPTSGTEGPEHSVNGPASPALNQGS
In words: In vitro inhibitory activity against recombinant human CD45 using fluorescein diphosphate (FDP) as a substrate.

Assay [2] has as its target T2, M-phase inducer phosphatase 2 (Homo sapiens, UniProt P30305).
T2 sequence (P30305 whole entry): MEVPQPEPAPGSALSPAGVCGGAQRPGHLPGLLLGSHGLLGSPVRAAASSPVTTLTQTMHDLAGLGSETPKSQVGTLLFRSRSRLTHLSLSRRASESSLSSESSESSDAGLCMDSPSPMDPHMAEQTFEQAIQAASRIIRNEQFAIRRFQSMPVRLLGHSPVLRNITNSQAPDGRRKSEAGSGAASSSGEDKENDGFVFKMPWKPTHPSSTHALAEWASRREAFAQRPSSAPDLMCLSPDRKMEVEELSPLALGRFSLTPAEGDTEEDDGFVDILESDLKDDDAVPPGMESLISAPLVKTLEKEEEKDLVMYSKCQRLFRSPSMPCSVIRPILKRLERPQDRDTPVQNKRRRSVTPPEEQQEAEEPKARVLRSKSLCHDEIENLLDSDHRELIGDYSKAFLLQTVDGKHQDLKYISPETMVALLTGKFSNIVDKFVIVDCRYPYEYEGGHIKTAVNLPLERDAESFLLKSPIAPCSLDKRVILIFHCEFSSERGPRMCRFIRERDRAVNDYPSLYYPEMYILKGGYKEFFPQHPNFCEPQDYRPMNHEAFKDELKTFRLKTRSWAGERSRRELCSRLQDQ
In words: In vitro inhibitory activity against recombinant human Cdc25B using fluorescein diphosphate (FDP) as a substrate.

The target in assay [3] is T3, Tyrosine-protein phosphatase non-receptor type 1 (Homo sapiens, UniProt P18031).
T3 sequence (P18031 whole entry): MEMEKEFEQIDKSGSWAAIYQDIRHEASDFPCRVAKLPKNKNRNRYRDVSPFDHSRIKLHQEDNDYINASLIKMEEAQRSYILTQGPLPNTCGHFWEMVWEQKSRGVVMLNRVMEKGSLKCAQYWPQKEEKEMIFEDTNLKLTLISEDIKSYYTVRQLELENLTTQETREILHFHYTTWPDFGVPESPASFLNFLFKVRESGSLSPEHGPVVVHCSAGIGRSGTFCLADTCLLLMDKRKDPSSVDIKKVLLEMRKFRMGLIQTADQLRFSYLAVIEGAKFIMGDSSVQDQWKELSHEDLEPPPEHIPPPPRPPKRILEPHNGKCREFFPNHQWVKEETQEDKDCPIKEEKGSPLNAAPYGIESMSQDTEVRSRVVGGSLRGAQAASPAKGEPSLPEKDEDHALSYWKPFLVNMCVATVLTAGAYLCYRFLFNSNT
In words: In vitro inhibitory activity against recombinant human protein-tyrosine phosphatase 1B (PTP1B) using fluorescein diphosphate (FDP) as a substrate. The conditions noted are these: read-out: IC50. The method in brief:
(§1)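 Recombinant human PTP1B enzyme, fluorescein diphosphate (FDP) as substrate. Enzyme activity was followed by fluorescence measurement. IC50 values were obtained by direct regression curve analysis.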

Assay [4] in a line: In vitro inhibitory activity against recombinant […] Yop using fluorescein diphosphate (FDP) as a substrate.
Assay [5] can be described thus: In vitro inhibitory activity against recombinant human PPI using fluorescein diphosphate (FDP) as a substrate.
In assay [6] the target is Receptor-type tyrosine-protein phosphatase F (Homo sapiens, UniProt P10586). The assay can be described thus: In vitro inhibitory activity against recombinant human LAR using fluorescein diphosphate (FDP) as a substrate.
Receptor-type tyrosine-protein phosphatase F, sequence (P10586 whole entry): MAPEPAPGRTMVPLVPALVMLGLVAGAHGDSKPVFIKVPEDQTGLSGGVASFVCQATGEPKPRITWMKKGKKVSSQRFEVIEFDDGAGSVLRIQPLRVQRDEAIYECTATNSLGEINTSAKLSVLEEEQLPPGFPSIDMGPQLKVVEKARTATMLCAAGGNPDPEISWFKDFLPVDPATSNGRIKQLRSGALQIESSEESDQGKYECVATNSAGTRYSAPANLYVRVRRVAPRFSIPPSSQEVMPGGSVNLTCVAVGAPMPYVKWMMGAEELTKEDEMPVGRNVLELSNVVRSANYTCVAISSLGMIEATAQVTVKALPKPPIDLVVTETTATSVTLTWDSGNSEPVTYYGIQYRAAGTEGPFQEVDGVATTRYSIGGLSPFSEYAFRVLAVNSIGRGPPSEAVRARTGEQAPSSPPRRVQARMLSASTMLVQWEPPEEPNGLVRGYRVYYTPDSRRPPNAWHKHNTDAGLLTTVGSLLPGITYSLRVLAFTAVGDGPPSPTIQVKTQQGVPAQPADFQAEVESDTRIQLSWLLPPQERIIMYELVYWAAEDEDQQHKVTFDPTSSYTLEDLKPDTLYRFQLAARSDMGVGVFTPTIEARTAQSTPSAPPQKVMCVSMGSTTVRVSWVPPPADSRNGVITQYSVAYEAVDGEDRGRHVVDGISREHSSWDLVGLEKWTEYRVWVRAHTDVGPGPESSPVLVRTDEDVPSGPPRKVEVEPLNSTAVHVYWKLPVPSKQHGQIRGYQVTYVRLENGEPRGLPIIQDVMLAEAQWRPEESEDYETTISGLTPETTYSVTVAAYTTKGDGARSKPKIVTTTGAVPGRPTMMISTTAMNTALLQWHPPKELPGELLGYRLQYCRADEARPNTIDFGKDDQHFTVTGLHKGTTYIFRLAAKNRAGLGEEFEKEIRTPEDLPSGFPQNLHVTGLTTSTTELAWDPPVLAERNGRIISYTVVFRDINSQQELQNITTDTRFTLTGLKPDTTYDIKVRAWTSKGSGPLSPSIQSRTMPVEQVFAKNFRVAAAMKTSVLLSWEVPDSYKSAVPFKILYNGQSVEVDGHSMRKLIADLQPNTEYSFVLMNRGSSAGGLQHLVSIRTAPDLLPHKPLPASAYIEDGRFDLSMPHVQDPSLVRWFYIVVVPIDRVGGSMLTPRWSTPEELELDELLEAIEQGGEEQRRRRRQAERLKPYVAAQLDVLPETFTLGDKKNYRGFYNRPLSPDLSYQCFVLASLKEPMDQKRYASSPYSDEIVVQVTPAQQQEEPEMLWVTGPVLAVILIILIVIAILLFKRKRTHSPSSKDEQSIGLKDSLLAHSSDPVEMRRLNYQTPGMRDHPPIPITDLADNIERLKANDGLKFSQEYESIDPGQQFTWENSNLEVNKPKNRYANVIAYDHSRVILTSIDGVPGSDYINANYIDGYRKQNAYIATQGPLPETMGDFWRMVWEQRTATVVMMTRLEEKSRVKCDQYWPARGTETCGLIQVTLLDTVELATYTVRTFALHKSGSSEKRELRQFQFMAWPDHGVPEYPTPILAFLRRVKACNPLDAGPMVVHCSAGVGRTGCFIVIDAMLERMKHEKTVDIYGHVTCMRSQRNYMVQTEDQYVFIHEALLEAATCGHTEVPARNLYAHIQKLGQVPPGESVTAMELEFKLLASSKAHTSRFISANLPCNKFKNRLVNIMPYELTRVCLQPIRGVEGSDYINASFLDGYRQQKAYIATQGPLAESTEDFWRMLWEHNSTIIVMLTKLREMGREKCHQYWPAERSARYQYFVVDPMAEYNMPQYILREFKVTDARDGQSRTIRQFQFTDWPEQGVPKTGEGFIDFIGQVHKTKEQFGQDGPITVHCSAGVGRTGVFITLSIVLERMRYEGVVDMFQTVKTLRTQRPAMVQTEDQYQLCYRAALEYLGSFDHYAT
The subject of assay [7] is Mus musculus. In words: In vivo test to determine the ability to reduce plasma glucose levels in ob/ob mice at oral dose of 25 mg/kg/day for 5 days; Active. The class given is functional, organism-based.
Assay [8] has as its target T3, Tyrosine-protein phosphatase non-receptor type 1. The assay can be described thus: Inhibition of human Protein-tyrosine phosphatase 1B (PTP1B) using fluorescein diphosphate (FDP). The method in brief:
as §1

Assay [9] has the same target. The assay can be described thus: In vitro inhibitory activity against recombinant human protein-tyrosine phosphatase 1B (PTP1B) using fluorescein diphosphate (FDP) as a substrate; Not active. Put shortly: as §1

Consider `COC(=O)c1ccc(C2=CC(=O)C(=O)c3ccccc32)cc1`, for which the IC50 (usually the concentration that gives 50% inhibition) in assay [1] amounted to 1.65 µM; in [2], 2.13 µM; in [3] it was 1.54 µM; in assay [4], 12 µM.
Take `O=C1C=C(c2ccccc2)c2ccccc2C1=O`: the IC50 in [1] stood at 0.84 µM; in [2], 9.52 µM; in assay [5], 8.37 µM; in [3], 0.86 µM; in [4] it was 21.1 µM.
With `O=C1C=C(c2c[nH]c3ccccc23)c2ccccc2C1=O`, the IC50 in assay [1] turned out to be 3.07 µM; in assay [2] it was 1.95 µM; in assay [6] it was 10.2 µM; in assay [5], 3.19 µM; in assay [3], 1.13 µM; in assay [4] it was 25.6 µM.
For `CC(C)(C)OC(=O)COc1ccc(CC2=C(n3ccc4ccccc43)c3ccccc3C(=O)C2=O)cc1`, the Reduction entry in assay [7] is “Active”. It took 0.65 µM to reach half-maximal inhibition in assay [8] (IC50).
As to `CCCCC1=CC(=O)C(=O)c2ccccc21`, in assay [9], the IC50 result is listed as “Not Active”.
With `CCCCCCCCCCC1=CC(=O)C(=O)c2ccccc21`, the IC50 entry in [9] was “Not Active”.
With `CCCCCOc1ccc2c(c1)C(c1ccccc1)=CC(=O)C2=O`, in assay [9], the half-inhibitory concentration (IC50) entry is “Not Active”.
For the molecule `Cc1c(C2=CC(=O)C(=O)c3ccccc32)c2ccccc2n1C`, in assay [9], the IC50 result is listed as “Not Active”.
As for `O=C1C=C(C2CCCCC2)c2ccccc2C1=O`, the IC50 in assay [1] was determined as 3.27 µM; in [2], 3 µM; in assay [6] it was 8.99 µM; in [5], 8.06 µM; in [3], 0.32 µM; in [4] it was 17.9 µM.
Consider `O=C1C=C(c2c(-c3ccccc3)[nH]c3ccccc23)c2ccccc2C1=O`, for which the half-maximal inhibitory concentration (IC50) entry in assay [9] is “Not Active”.
For `CCOC(=O)c1ccc(CCC2=C(c3ccccc3)c3ccccc3C(=O)C2=O)cc1`, it took 1.01 µM to reach half-maximal inhibition in [8] (IC50).
Regarding `COC(=O)CCc1ccc2c(c1)C(c1ccccc1)=CC(=O)C2=O`, half-maximal inhibition in [8] (IC50) required 0.33 µM.
